{
  "source": "ChEMBL document CHEMBL4382201",
  "about": "(J Med Chem, 2018)",
  "key": {"[1]": {"assay": "Drug level in DMSO-d6/PBS buffer treated with 4-(bis(2-chloroethyl)amino)phenylboronic acid assessed as compound formation after 10 days in presence of GSH by IT-TOF mass analysis", "type": "physicochemical", "details": "240 h"}, "[2]": {"assay": "Drug level in DMSO-d6/PBS buffer treated with (3-(((2-Amino-3-methoxy-3-oxopropyl)thio)methyl)-4-(bis(2-chloroethyl)amino)phenyl)boronic Acid assessed as compound formation after 10 days in presence of GSH by IT-TOF mass analysis", "type": "physicochemical", "details": "240 h"}, "dsDNA [3]": {"tested_on": "dsDNA", "assay": "Induction of DNA-interstanded-cross-link formation in [32P]-labeled 49-mer duplex DNA (unknown origin) at 1 mM in absence of H2O2 after 16 hrs by PAGE relative to control", "type": "functional", "method_in_brief": "(§1)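 A 32P-labelled 49-mer, annealed with 1.5 equiv complement (65 °C for 3 min in 10 mM potassium phosphate pH 7, 100 mM NaCl, then slow cooling), was used at 1.0 µM before final dilution. Duplex was mixed with compound (final 1 mM), NaCl and potassium phosphate pH 8, with or without H2O2. Incubation 16 h at room temperature, formamide quench, then 20% denaturing PAGE.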"}, "dsDNA [4]": {"tested_on": "dsDNA", "assay": "Induction of DNA-interstanded-cross-link formation in [32P]-labeled 49-mer duplex DNA (unknown origin) at 1 mM in presence of H2O2 after 16 hrs by PAGE relative to control", "type": "functional", "method_in_brief": "as §1"}, "[5]": {"tested_on": "Panel NCI-60 (60 carcinoma cell lines)", "assay": "Growth inhibition of human NCI60 cells at 10 uM after 48 hrs by SRB assay relative to control", "type": "functional, cell-based", "method_in_brief": "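NCI-60 one-dose screen: cells exposed to 10 µM for 48 h at 37 °C, 5% CO2, 100% humidity. Percent growth is given relative to the no-drug control and the time-zero cell count.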"}, "MDA-MB-468": {"tested_on": "MDA-MB-468", "assay": "Growth inhibition of human MDA-MB-468 cells after 48 hrs by […]", "type": "functional, cell-based", "details": "MDA-MB-468, 48 h"}, "DNA": {"tested_on": "DNA", "assay": "Induction of DNA cross-linking activity in human CLL-derived lymphocytes assessed as increase in gammaH2AX formation at 5 to 20 uM after 24 hrs by flow cytometry", "type": "functional, cell-based", "method_in_brief": "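Primary CLL lymphocytes from 5 patients were treated at 5-20 µM for 24 h. γH2AX was quantified by flow cytometry.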"}, "[6]": {"assay": "Solubility of the compound in PBS buffer at 10 mM at pH 7.4 by UV-based analysis", "type": "physicochemical", "method_in_brief": "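Compound (10 mM DMSO stock) was diluted into pH 7.4 buffer (ethanolamine/KH2PO4/potassium acetate/KCl) to a final 5% DMSO. After sonication and 18 h agitation the mixture was filtered and scanned by UV at 230-800 nm. Solubility was calculated from calibration plots made in 20% acetonitrile buffer, in quadruplicate, with solubility standards on each plate.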"}},
  "note": "Activity calls are given as the source filed them. The rule behind the calls is not given here.",
  "data": [
    {"compound": "OCCN(CCCl)c1ccc(B(O)O)cc1", "values": [
      {"measurement": "Drug uptake", "setting": "[1]", "result": "Active"}
    ]},
    {"compound": "COC(=O)C1CSCc2cc(B(O)O)ccc2N(CCO)CCN1", "note": "(stereo unspecified)", "values": [
      {"measurement": "Drug uptake", "setting": "[2]", "result": "Active"}
    ]},
    {"compound": "N[C@H](Cc1cn(Cc2cc(B(O)O)ccc2N(CCCl)CCCl)c2ccccc12)C(=O)O", "values": [
      {"measurement": "Activity", "setting": "dsDNA [3]", "result": "1.5 to 15", "unit": "%"},
      {"measurement": "Activity", "setting": "dsDNA [4]", "result": "< 65", "unit": "%"},
      {"measurement": "growth inhibition (GI)", "setting": "[5]", "result": "inactive"}
    ]},
    {"compound": "O=C(O)CCCc1ccc(N(CCCl)CCCl)cc1", "note": "[CHLORAMBUCIL]", "values": [
      {"measurement": "Activity", "setting": "dsDNA [3]", "result": 5.7, "unit": "%"},
      {"measurement": "IC50", "setting": "MDA-MB-468", "result": 34.4, "unit": "µM"}
    ]},
    {"compound": "CC1(C)OB(c2ccc(CO)cc2)OC1(C)C", "values": [
      {"measurement": "Activity", "setting": "DNA", "result": "inactive"}
    ]},
    {"compound": "CC1(C)OB(c2ccc(N(CCCl)CCCl)c([N+](=O)[O-])c2)OC1(C)C", "values": [
      {"measurement": "Activity", "setting": "dsDNA [3]", "result": "1.5 to 15", "unit": "%"},
      {"measurement": "Activity", "setting": "dsDNA [4]", "result": "< 9", "unit": "%"},
      {"measurement": "solubility", "setting": "[6]", "result": 380, "unit": "µM"},
      {"measurement": "growth inhibition (GI)", "setting": "[5]", "result": "inactive"},
      {"measurement": "IC50", "setting": "MDA-MB-468", "result": 92.8, "unit": "µM"}
    ]},
    {"compound": "COC(=O)C1CSCc2cc(B(O)O)ccc2N(CCCl)CCN1", "note": "(stereo unspecified)", "values": [
      {"measurement": "Drug uptake", "setting": "[2]", "result": "Active"}
    ]},
    {"compound": "CCCCOC(=O)C(NC(=O)OC(C)(C)C)c1cn(Cc2cc(B3OC(C)(C)C(C)(C)O3)ccc2N(CCCl)CCCl)c2ccccc12", "note": "(stereo unspecified)", "values": [
      {"measurement": "Activity", "setting": "dsDNA [3]", "result": "< 5", "unit": "%"},
      {"measurement": "growth inhibition (GI)", "setting": "[5]", "result": "inactive"}
    ]}
  ]
}
